The values below come from BindingDB's records for doi:10.1021/jm300280e (Radboud University Nijmegen Medical Centre, 2012).

Each structure is given as a SMILES string.

For this test, the target named is Adenosine receptor A2a (Homo sapiens, UniProt P29274). Briefly: Displacement of [3H]ZM241385 from human AA2AR expressed in HEK293T cells after 2 hrs by liquid scintillation counter. The gist of the method:
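Membranes of HEK293T cells stably expressing AA2AR (40 µg protein) incubated with 1.7 nM (final) [3H]ZM241385 in 50 mM Tris·HCl pH 7.4, 2 h at 25 °C with shaking. Nonspecific binding defined with 100 µM CGS21680. Filtered over GF/B, washed three times with ice-cold buffer. Compounds giving ≥50% inhibition at 10 µM went to concentration-response curves. pKi values, n=3 in duplicate.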
Background: In a radioligand displacement assay an active substance lowers the binding of a labelled ligand.

Chain of Adenosine receptor A2a (P29274 whole entry): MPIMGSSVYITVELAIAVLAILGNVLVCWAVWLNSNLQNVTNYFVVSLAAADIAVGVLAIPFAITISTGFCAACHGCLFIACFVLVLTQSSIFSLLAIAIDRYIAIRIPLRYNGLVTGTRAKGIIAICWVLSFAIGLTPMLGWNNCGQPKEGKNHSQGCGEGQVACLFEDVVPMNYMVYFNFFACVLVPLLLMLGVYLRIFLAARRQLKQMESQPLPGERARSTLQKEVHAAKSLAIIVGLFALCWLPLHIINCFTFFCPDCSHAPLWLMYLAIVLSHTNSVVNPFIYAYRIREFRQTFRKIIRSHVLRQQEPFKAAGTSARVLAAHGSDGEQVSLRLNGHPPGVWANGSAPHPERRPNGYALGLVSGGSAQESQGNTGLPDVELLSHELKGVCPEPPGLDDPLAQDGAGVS

By Ki is commonly meant a dissociation constant, usually derived from enzyme kinetics or from competition with a known ligand. A lower Ki goes with tighter binding. Compound `COc1cc(CN=Nc2ncnc3sc4c(c23)CCCC4)ccc1O` yielded a Ki of 5.01 µM. In other words, the single-digit micromolar range. The compound `N#CC(N=Nc1ccc(S(N)(=O)=O)cc1)c1nc2ccccc2[nH]1` (configuration not stated) had a Ki of 5.01 µM.
